Results filed as inconclusive are left out. The source made the active and inactive calls.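 Rule for the calls, unless noted: active = viability at or below 27.92% in each of two runs, the all-compound median minus 4 SD; inconclusive = no clear call, values can overlap the other calls; inactive = the rest.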
Legend:
[1] = OD615 S. cerevisiae growth inhibition, permissive medium, pilot counter-assay, permissive growth control for S. cerevisiae lifespan shortening project (AID 705;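 active = growth inhibition above 25% in both replicates, a cutoff set 3 SD above the mean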); conditions: OD615, 24 h, at 10 µM, hits give high values
Outline: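 Material: engineered DeaD yeast; compound dosing: one dose 10 µM, DMSO 0.25% final; measure: yeast growth inhibition indicated by reduced 24 h OD615; detection: OD615 turbidity read; incubation: cells pre-grown 4 h, then 24 h compound exposure, 30 °C humidified; medium: permissive synthetic complete medium with raffinose and galactose carbon sources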

[2] = Restrictive medium S. cerevisiae growth inhibition, OD615, pilot screen of yeast lifespan reduction project, restrictive growth control (AID 706;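 active = growth inhibition above a set limit, 3 SD over mean compound inhibition, in both replicates, cut at about 43% in these data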;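 note: modified DeaD lifespan yeast strain shifted to restrictive glucose medium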); conditions: OD615, 48 h, at 10 µM, hits give high values
Outline: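 material = engineered S. cerevisiae DeaD strain | medium = glucose-based CSMM-D restrictive medium | times = 4 h pre-incubation, 48 h exposure at 30 °C | technique = OD615 absorbance reading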

[3] = viability gain of MRP-1-high H69AR cells under doxorubicin, pilot screen, MRP-1 activator project, CellTiter-Glo, duplicate (AID 807;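 active = viability increase at or above a cutoff of the median across tested compounds plus 3 SD, cut at about 8.5% in these data, passing the limit was not always enough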;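 note: compound pretreatment 18-22 h then 72 h combined with doxorubicin; 0% = doxorubicin alone and 100% = vehicle without doxorubicin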); conditions: H69AR viability with doxorubicin, CellTiter-Glo luminescence; at 10 µM; hits give high values
[4] = growth suppression of beta-catenin knockout HCT116, pilot screen, human colon tumor cells (AID 823;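 active = cell viability at or below a set limit in both duplicate runs, the limit being the all-compound median minus 4 SD, cut at about 23% in these data, passing the limit was not always enough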;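 note: 0% = wells killed by 20 µM Hyamine and 100% = untreated DMSO cell wells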); conditions: CellTiter-Glo, 60 h, at 10 µM, hits give low values
[5] = growth suppression of PTEN-deleted HCT116, pilot screen, cell-based, HCT116 clonal line, CellTiter-Glo (AID 824); conditions: 60 h, at 10 µM, hits give low values;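 note: 0% = 20 µM Hyamine control and 100% = vehicle cell control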
[6] = inhibitors of the yeast RAM network, pilot screen, dse1pr::URA3 reporter, 5-FOA selection (AID 869;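 active = inhibition over a set limit, the all-compound mean plus 3 SD, in both replicate runs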;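 note: 0% = DMSO wells with no growth and 100% = 10 µM 1-NA-PP1 with full growth; RAM network block rescues cells from 5-FOA so hits raise OD615 growth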); conditions: S. cerevisiae dse1pr::URA3 5-FOA growth, OD615, 2 d; at 10 µM; hits give high values; strain carries analog-sensitive mutant Cbk1 kinase
[7] = RAM signaling pathway blockade in yeast – S. cerevisiae, Pdr1DBD-CYC8 efflux-inhibited sensitized strain, primary screen (AID 1298;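 active = RAM network inhibition above 8.4% in each of two replicates, 3 SD over the compound average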;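 note: 0% = DMSO untreated cells without growth and 100% = 10 µM 1-NA-PP1 full growth; higher means more yeast growth rescued from 5-FOA killing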); conditions: S. cerevisiae cbk1-as DSE1-URA3 strain, 5-FOA growth OD615, 2 d; at 50 µM; hits give high values

CN(CCC#N)C(=O)Cn1nc(Cc2ccncc2)c2ccccc2c1=O
inactive: growth inhibition [1] -2.53% | growth inhibition [2] -1.35% | viability increase [3] 0.95% | viability [4] 102% | viability [5] 95.6% | inhibition [6] 0.515% | RAM network inhibition [7] 0.16%

O=C(c1ccccc1S(=O)(=O)NCc1ccccc1)N1CCCCC1
inactive: growth inhibition [1] -1.57% | growth inhibition [2] -5.03% | viability increase [3] -2.89% | viability [4] 98.6% | viability [5] 91% | inhibition [6] 1.01% | RAM network inhibition [7] 1.68%

Cn1cccc1Cc1nnc(SCC(=O)Nc2nccs2)n1CCc1ccccc1
active: growth inhibition [2] 62.6%
inactive: growth inhibition [1] 19.9% | viability increase [3] -2.32% | viability [4] 103% | viability [5] 85.8% | inhibition [6] 1.12% | RAM network inhibition [7] 2.48%

Nc1cccc(-n2nncc2-c2ccc(Cl)cc2)c1
inactive: growth inhibition [1] -6.67% | growth inhibition [2] -5.47% | viability increase [3] -1.43% | viability [4] 99.3% | viability [5] 91.8% | inhibition [6] 1.98% | RAM network inhibition [7] 3.64%

CC(C)(C)c1ccc(S(=O)(=O)N2CCN(CCC#N)CC2)cc1
inactive: growth inhibition [1] -8.29% | growth inhibition [2] -2.35% | viability increase [3] -2.4% | viability [4] 100% | viability [5] 96.3% | inhibition [6] 0.88% | RAM network inhibition [7] 4.27%

Cc1ccc(-c2nc(-c3ccccc3)no2)c(Cl)c1
inactive: growth inhibition [1] -6.6% | growth inhibition [2] -11.1% | viability increase [3] -4.72% | viability [4] 78.9% | viability [5] 78% | inhibition [6] 3.96% | RAM network inhibition [7] 3.45%

Cc1c(NS(=O)(=O)c2ccccc2)cc(Cl)c(O)c1C
inactive: growth inhibition [1] -9.11% | growth inhibition [2] -4.86% | viability increase [3] -5.19% | viability [4] 90.9% | viability [5] 93.5% | inhibition [6] 0.695% | RAM network inhibition [7] 6.75%

COc1ccc(-c2nc(C(N)=O)c3[nH]c(=O)n(-c4ccccc4OC)c3n2)c(OC)c1
inactive: growth inhibition [1] -0.775% | growth inhibition [2] 4.02% | viability increase [3] -4.59% | viability [4] 74.1% | viability [5] 63.2% | inhibition [6] 0.63% | RAM network inhibition [7] 0.1%

O=C(Cn1cnc2c(nnn2Cc2ccc(Cl)cc2)c1=O)N1CCN(c2ccccc2)CC1
inactive: growth inhibition [1] -7.16% | growth inhibition [2] -12.6% | viability increase [3] 3.63% | viability [4] 82.3% | viability [5] 80.5% | inhibition [6] 1.98% | RAM network inhibition [7] 6.43%

CCCOC(=O)CC1C(=O)NCCN1Cc1ccccc1C (configuration not stated)
inactive: growth inhibition [1] -20.8% | growth inhibition [2] -0.97% | viability increase [3] -0.62% | viability [4] 98.8% | viability [5] 94.2% | inhibition [6] 1.71% | RAM network inhibition [7] 7.95%

O=C(c1ccc(CS(=O)(=O)c2c(Cl)cccc2Cl)o1)N1CCN(c2ccccn2)CC1
inactive: growth inhibition [1] -4.86% | growth inhibition [2] -8.68% | viability increase [3] -3.07% | viability [4] 97.8% | viability [5] 93.1% | inhibition [6] -0.07% | RAM network inhibition [7] 3.34%

CC(=O)Nc1ccc(S(=O)(=O)Nc2nc3ccccc3nc2Sc2nncn2C)cc1
inactive: growth inhibition [1] 1.94% | growth inhibition [2] 11.7% | viability increase [3] -2.89% | viability [4] 98.1% | viability [5] 98.1% | inhibition [6] 1.86% | RAM network inhibition [7] 2.12%

CCCn1c(C(C)NC(C)=O)nc2ccccc21 (configuration not stated)
inactive: growth inhibition [1] -10.3% | growth inhibition [2] -16.9% | viability increase [3] -1.47% | viability [4] 99.2% | viability [5] 90.7% | inhibition [6] 1.3% | RAM network inhibition [7] 1.25%

COc1ccc(Cc2nnc(NC(=O)c3c(-c4ccccc4)noc3C)s2)cc1
inactive: growth inhibition [1] -14% | growth inhibition [2] -3.4% | viability increase [3] 0.94% | viability [4] 88.3% | viability [5] 85.2% | inhibition [6] 1.82% | RAM network inhibition [7] 5.46%

CN(C)C(C(=O)NC1CCCCC1)c1ccc(Cl)cc1 (configuration not stated)
inactive: growth inhibition [1] -5.65% | growth inhibition [2] -17.6% | viability increase [3] -3.08% | viability [4] 80.2% | viability [5] 84.2% | inhibition [6] 0.575% | RAM network inhibition [7] -0.68%

COc1ccccc1NC(=O)N1CCN(c2ccc3nncn3n2)CC1
inactive: growth inhibition [1] -3.47% | growth inhibition [2] 0.79% | viability increase [3] 0.48% | viability [4] 106% | viability [5] 103% | inhibition [6] -0.315% | RAM network inhibition [7] 0.69%

CCCC(=O)NCCc1nc2ccccc2n1CCC
inactive: growth inhibition [1] -7.3% | growth inhibition [2] 2.73% | viability increase [3] 0.5% | viability [4] 102% | viability [5] 101% | inhibition [6] 2.72% | RAM network inhibition [7] -1.16%

COc1ccc(OC)c(NC(=O)Cn2cnc3c(cnn3-c3ccccc3)c2=O)c1
inactive: growth inhibition [1] 3.69% | growth inhibition [2] 7.43% | viability increase [3] -0.9% | viability [4] 98% | viability [5] 94.2% | inhibition [6] 1.27% | RAM network inhibition [7] 0.95%

Cc1nnc(NC(=O)C(C)Sc2nncn2C)s1 (configuration not stated)
inactive: growth inhibition [1] -15.9% | growth inhibition [2] -22.2% | viability increase [3] 3.71% | viability [4] 107% | viability [5] 94.8% | inhibition [6] 1.18% | RAM network inhibition [7] 1.06%

CCOC(=O)c1sc(/N=C/N(C)C)c(C(=O)OCC)c1C
inactive: growth inhibition [1] -5.24% | growth inhibition [2] 0.92% | viability increase [3] -3.82% | viability [4] 95.3% | viability [5] 90.4% | inhibition [6] 1.98% | RAM network inhibition [7] 7.56%

Cc1nc2ccc(S(=O)(=O)NC(C(=O)N3CCC(C)CC3)C(C)C)cc2s1 (configuration not stated)
inactive: growth inhibition [1] -13.4% | growth inhibition [2] -2.64% | viability increase [3] -2.02% | viability [4] 93.9% | viability [5] 89% | inhibition [6] 2.38% | RAM network inhibition [7] 2.55%

O=C(NCc1cccs1)c1ccccc1F
inactive: growth inhibition [1] -9.19% | growth inhibition [2] -7.24% | viability increase [3] -0.25% | viability [4] 94.2% | viability [5] 88.9% | inhibition [6] 0.385% | RAM network inhibition [7] 1.34%

O=C(c1ccc(CN2CCc3ccccc3C2)cc1)N1CCCCC1
inactive: growth inhibition [1] 4.87% | growth inhibition [2] 3.72% | viability increase [3] -2.43% | viability [4] 94.2% | viability [5] 93.9% | inhibition [6] 3.59% | RAM network inhibition [7] 4.9%

CCOc1ccc(OCC)c(Nc2cc(C)nc3nc(C)nn23)c1
inactive: growth inhibition [1] -13.3% | growth inhibition [2] -2.15% | viability increase [3] -6.5% | viability [4] 53.1% | viability [5] 46.6% | inhibition [6] 0.055% | RAM network inhibition [7] 6.18%

CCN1C(=O)c2cccc3c(N)ccc1c23
inactive: growth inhibition [1] -0.755% | growth inhibition [2] -11% | viability increase [3] -5.55% | viability [4] 74.2% | viability [5] 68.3% | inhibition [6] 0% | RAM network inhibition [7] 1.92%

COCCOC(=O)C1=C(C)NC2=C(C(=O)CCC2)C1c1cc2c(cc1Br)OCO2 (configuration not stated)
inactive: growth inhibition [1] -18.1% | growth inhibition [2] -17% | viability increase [3] -0.03% | viability [4] 92.4% | viability [5] 102% | inhibition [6] 1.16% | RAM network inhibition [7] 5.69%

COc1ccc(CCNC(=O)CCS(=O)(=O)c2cccc3nsnc23)cc1OC
inactive: growth inhibition [1] -10.1% | growth inhibition [2] -13.1% | viability increase [3] -2.17% | viability [4] 96.4% | viability [5] 97.5% | inhibition [6] 0.45% | RAM network inhibition [7] 3.1%

O=C(Nc1ccc(Cl)c(Cl)c1)c1ccncc1
inactive: growth inhibition [1] -19.8% | growth inhibition [2] -34.8% | viability increase [3] -1.27% | viability [4] 101% | viability [5] 90.6% | inhibition [6] 0.83% | RAM network inhibition [7] 2.47%

COC(=O)c1c(C)nn(-c2ccccc2)c1N
inactive: growth inhibition [1] -12.5% | growth inhibition [2] -19.5% | viability increase [3] -1.39% | viability [4] 108% | viability [5] 98.5% | inhibition [6] 1.2% | RAM network inhibition [7] -0.37%

COc1ccc(S(=O)(=O)N2CCN(C)CC2)cc1C
inactive: growth inhibition [1] -15.1% | growth inhibition [2] -4% | viability increase [3] 1.37% | viability [4] 88.4% | viability [5] 92.1% | inhibition [6] 3.29% | RAM network inhibition [7] 3.02%

O=C1N=C(N2CCOCC2)SC1=C1CCCCC1
inactive: growth inhibition [1] -8.5% | growth inhibition [2] -2.34% | viability increase [3] -2.09% | viability [4] 98% | viability [5] 97.1% | inhibition [6] 1.17% | RAM network inhibition [7] 1.84%

O=C(Nc1nc2c(s1)COc1ccccc1-2)c1cccs1
inactive: growth inhibition [1] 0.91% | growth inhibition [2] -0.5% | viability increase [3] -4.13% | viability [4] 72.2% | viability [5] 71% | inhibition [6] 1.43% | RAM network inhibition [7] 3.54%

CN1CCN(c2cc3c(c4c2[nH]c2ccccc24)C(=O)CC(C)(C)C3)CC1
inactive: growth inhibition [1] -15.3% | growth inhibition [2] 4.61% | viability increase [3] -8.46% | inhibition [6] 0.76% | RAM network inhibition [7] 0.78%
active: viability [4] 1.73% | viability [5] 1.58%

C=C(C)Cn1c(C(C)NC(=O)CCC)nc2ccccc21 (configuration not stated)
inactive: growth inhibition [1] -26.1% | growth inhibition [2] -7.25% | viability increase [3] -3.54% | viability [4] 83.9% | viability [5] 86.7% | inhibition [6] 1.8% | RAM network inhibition [7] 0.47%

COc1ccc(C2N(c3cc(Cl)ccc3OC)C(=O)C3CCCN32)cc1 (configuration not stated)
inactive: growth inhibition [1] 2.4% | growth inhibition [2] -1.37% | viability increase [3] -1.89% | viability [4] 106% | viability [5] 96.9% | inhibition [6] 1.01% | RAM network inhibition [7] -0.42%

O=C(CCN1C(=O)c2ccccc2C1=O)N1CCN(Cc2ccc(Cl)cc2Cl)CC1
inactive: growth inhibition [1] -8.77% | growth inhibition [2] -18% | viability increase [3] 1.45% | viability [4] 98.3% | viability [5] 104% | inhibition [6] 1.12% | RAM network inhibition [7] 7.67%
